Assay outcomes deposited in PubChem BioAssay by several laboratories.
Shown are actives, neighbours in structure and some others; about 4.1% of the full set was active somewhere.
AHR activator: human AHR activation; P35869; AHR-responsive luciferase reporter cells, luminescence; activation, % at 5 µM; 2.5% of 320,000 active; AID 2796; in the data active = activation above about 47%;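 also: 0% = vehicle wells and 100% = reference agonist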
Target sequence (P35869 whole entry, looked up): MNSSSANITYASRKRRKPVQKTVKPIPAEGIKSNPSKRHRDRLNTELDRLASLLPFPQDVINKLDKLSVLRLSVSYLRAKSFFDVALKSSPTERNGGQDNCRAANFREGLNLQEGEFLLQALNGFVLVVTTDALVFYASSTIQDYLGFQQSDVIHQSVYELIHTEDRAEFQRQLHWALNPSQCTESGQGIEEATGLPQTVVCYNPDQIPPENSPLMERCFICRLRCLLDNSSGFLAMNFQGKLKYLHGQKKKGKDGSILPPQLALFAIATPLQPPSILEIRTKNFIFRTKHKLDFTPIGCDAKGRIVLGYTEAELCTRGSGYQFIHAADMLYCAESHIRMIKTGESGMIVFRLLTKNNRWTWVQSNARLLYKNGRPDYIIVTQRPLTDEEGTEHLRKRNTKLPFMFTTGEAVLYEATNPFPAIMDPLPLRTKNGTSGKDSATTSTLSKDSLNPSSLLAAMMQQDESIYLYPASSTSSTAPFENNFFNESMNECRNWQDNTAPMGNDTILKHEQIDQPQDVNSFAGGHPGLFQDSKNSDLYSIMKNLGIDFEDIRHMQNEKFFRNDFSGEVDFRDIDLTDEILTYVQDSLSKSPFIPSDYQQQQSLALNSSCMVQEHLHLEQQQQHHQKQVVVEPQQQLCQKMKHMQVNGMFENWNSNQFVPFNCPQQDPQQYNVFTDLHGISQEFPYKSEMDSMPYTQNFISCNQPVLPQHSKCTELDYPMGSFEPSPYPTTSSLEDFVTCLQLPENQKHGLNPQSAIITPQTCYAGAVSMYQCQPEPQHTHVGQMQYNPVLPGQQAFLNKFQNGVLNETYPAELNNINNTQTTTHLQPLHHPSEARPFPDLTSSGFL
Efflux pump mplx: antifungal efflux pump inhibition, Nile Red retention; S. cerevisiae Candida pump triplex; inhibition, % at 10 µM; 0.44% of 330,000 active; AID 485275;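 active = plate passing quality check with inhibition over a set limit, or well fluorescence over plate mean plus 4 SD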;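 also: Nile Red retained in pooled yeast measured as flow cytometry median fluorescence; 0% = buffer negative control and 100% = Enniatin B positive control; higher means more Nile Red kept so more efflux inhibition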
Tb MetRS inh: Trypanosoma brucei MetRS inhibition. purified T. brucei MetRS, ATP depletion, Kinase-Glo luminescence. inhibition, % at 11.9 µM. 0.4% of 360,000 active. AID 624268;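 active = inhibition above a per-plate cutoff of the control wells' mean inhibition plus 3 SD, cut at about 5.5% in these data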;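 also: 0% = DMSO wells median and 100% = median of wells with control inhibitor compound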
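Material: parasite MetRS enzyme / Replication: singlicate, one well per compound / Signal: luminescence of leftover ATP / Schedule: 2 h aminoacylation at 25 °C after 15 min preincubation / Medium: HEPES-MgCl2-KCl buffer plus DTT, spermine, BSA, pyrophosphatase / Doses: 11.9 µM single point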
TAG inh: triacylglycerol accumulation inhibition. H9c2 cells, Nile Red lipid (TAG) fluorescence; cells loaded with 200 µM oleic acid. inhibition, % at 12.5 µM. 0.66% of 230,000 active;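 active = pattern-corrected inhibition of lipid staining of at least 50% with the nuclear-stain viability signal not falling by more than 50%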;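 also: 0% = DMSO wells and 100% = triacsin C control wells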
SMARCA2 activ: SMARCA2 function activation, primary screen | MG213 cells, MMTV-luciferase reporter, dexamethasone, overnight | activation, % at 9.1 µM | 1% of 370,000 active | AID 652017; in the data active = activation above about 7.8%;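 also: 0% = vehicle wells and 100% = reference activator wells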
Active calls of the source: *.

What do the screens show for `COc1ccc(Cl)cc1NC(=O)CSc1nnc(COc2ccccc2)n1C`?
AHR activator: 2; Efflux pump mplx: 0; Tb MetRS inh: 0; SMARCA2 activ: -3

Results for CN(C)c1cccc(/C=C2\CC3(OC(=O)c4cccc(F)c4)CCCN2C3)c1 (centres undefined) ?
SMARCA2 activ: 0

Results for COc1c2c(nc3occc13)C(CC=C(C)C)(OC)C(O)CC2 (centres undefined) ?
AHR activator: 65*; Efflux pump mplx: 0; Tb MetRS inh: -1; TAG inh: -12; SMARCA2 activ: -3

Results for Cc1ccc(O)c(-c2cc3ccccc3[nH]2)c1 ?
AHR activator: 49*; Efflux pump mplx: 0; Tb MetRS inh: 0; SMARCA2 activ: 0

Results for Cc1ccc2c(c1)N(CCCC(=O)N(C)Cc1ccccc1F)C(=O)CO2 ?
SMARCA2 activ: 7

What do the screens show for `COc1cc(N)ccc1NC(=O)c1cccs1`?
AHR activator: 60*; Efflux pump mplx: 0; Tb MetRS inh: 0; TAG inh: -9; SMARCA2 activ: 1

How did c1ccc(Nc2nc(NCC3CCCO3)c3ccccc3n2)cc1 (centres undefined) do in these assays?
AHR activator: 12; Efflux pump mplx: 0; Tb MetRS inh: 2; TAG inh: 13; SMARCA2 activ: -1

How did C/C(CC(=O)Nc1cc(Cl)ccc1Cl)=N\NC(=O)COc1cccc(C)c1 do in these assays?
AHR activator: 37; Efflux pump mplx: 0; Tb MetRS inh: 0; SMARCA2 activ: 4

How did N/C(=N\OC(=O)c1ccoc1)c1ccc(Br)cc1 do in these assays?
AHR activator: 6; Efflux pump mplx: 0; Tb MetRS inh: 0; SMARCA2 activ: 7.8*

How did CC(=O)Nc1ccc(N2N=C(C)C(N=Nc3ccccc3)C2=O)cc1 (centres undefined) do in these assays?
AHR activator: 50*; Efflux pump mplx: 0; Tb MetRS inh: 0; TAG inh: -22; SMARCA2 activ: 1

What do the screens show for `CCOC(=O)C1CCCCN1Cc1ccc(F)cc1` (centres undefined)?
AHR activator: -3; Efflux pump mplx: 0; Tb MetRS inh: 0; SMARCA2 activ: 3

What do the screens show for `CC(C)OC(=O)c1cccnc1SCc1cc(=O)n2ccccc2n1`?
AHR activator: 55*; Efflux pump mplx: 0; Tb MetRS inh: 0; SMARCA2 activ: 0

What do the screens show for `CN(C)Cc1c(C(C)(C)O)[nH]c2cc(C(F)(F)F)ccc12`?
SMARCA2 activ: 1

What do the screens show for `CCCCCN1CCCCC(NC(=O)c2ccccc2C)C1=O` (centres undefined)?
SMARCA2 activ: -1

What do the screens show for `Cc1c(NC(=O)Cn2cc([N+](=O)[O-])cn2)c(=O)n(-c2ccccc2)n1C`?
AHR activator: 0; Efflux pump mplx: 0; Tb MetRS inh: 0; TAG inh: 13; SMARCA2 activ: 0

What do the screens show for `N#Cc1ccc(NC(=O)OC2CC3CC2[C@H]2CCCCN2[C@H]3Cc2ccccc2)cc1` (some centres undefined)?
SMARCA2 activ: -1

How did N#CCC1c2ccccc2CCN1C(=O)Nc1cccc(C(F)(F)F)c1 (centres undefined) do in these assays?
AHR activator: 11; Efflux pump mplx: 0; Tb MetRS inh: 2; SMARCA2 activ: -1

Results for Cc1cc(Nc2cccc(Br)c2)cc(=O)n1-c1cccc(Br)c1 ?
SMARCA2 activ: -3

Results for COC(=O)c1cc(-c2ccc3ccccc3c2)c(=O)n2c1CCC2 ?
SMARCA2 activ: -1

How did COc1ccccc1OCCn1cc(/C=N/NC(=O)c2ccncc2)c2ccccc21 do in these assays?
AHR activator: 30; Efflux pump mplx: 0; Tb MetRS inh: 0; TAG inh: 6; SMARCA2 activ: -2

Results for COc1cc(C(NC(=O)C(F)(F)F)C2CCCC=C2c2ccccc2)cc(OC)c1OC (centres undefined) ?
SMARCA2 activ: -2

What do the screens show for `Cc1nc(NC(=O)CC(C)C)sc1-c1csc(Nc2ccc(Cl)cc2Cl)n1`?
AHR activator: 61*; Efflux pump mplx: 0; Tb MetRS inh: 0; TAG inh: 31; SMARCA2 activ: -1

How did CCc1ccc(-c2cn(C3CCCCC3)c(=S)[nH]2)cc1 do in these assays?
AHR activator: 63*; Efflux pump mplx: 0; Tb MetRS inh: 1; TAG inh: 1; SMARCA2 activ: -2

What do the screens show for `O=C(Nc1ccc(Cl)cc1)Nc1nc(-c2sccc2Br)cs1`?
AHR activator: 62*; Efflux pump mplx: 0; Tb MetRS inh: 0; TAG inh: 42; SMARCA2 activ: 0

Results for CC(=O)N1CCc2c1cccc2S(=O)(=O)NC(CC(C)C)C(=O)Nc1ccc(F)cc1Cl (centres undefined) ?
SMARCA2 activ: -1

What do the screens show for `COc1ccc2c(c1)[nH]c1c(=O)n(Cc3ccccn3)cnc12`?
AHR activator: 12; Efflux pump mplx: 0; Tb MetRS inh: 0; SMARCA2 activ: -1

What do the screens show for `O=C(/C=C/c1cccc(Cl)c1)Nc1ncccn1`?
AHR activator: 64*; Efflux pump mplx: 0; Tb MetRS inh: 0; SMARCA2 activ: 3

What do the screens show for `CCSc1nnc(NC(=O)c2cccc3ccccc23)s1`?
AHR activator: 52*; Efflux pump mplx: 0; Tb MetRS inh: 0; TAG inh: 9; SMARCA2 activ: 0

What do the screens show for `CCOc1ccccc1NC(=O)c1csc(C)c1C`?
AHR activator: 71*; Efflux pump mplx: 0; Tb MetRS inh: 0; TAG inh: -21; SMARCA2 activ: -2

What do the screens show for `Fc1ccc2cc(-c3ccsc3)ncc2c1`?
AHR activator: 51*; Efflux pump mplx: 0; Tb MetRS inh: 0; TAG inh: -17; SMARCA2 activ: 6

What do the screens show for `CCc1cccc2c(C(C)c3ccccc3O)c[nH]c12` (centres undefined)?
SMARCA2 activ: -5

How did O=C(c1ccc(CS(=O)(=O)c2c(Cl)cccc2Cl)o1)N1CCN(c2ccccn2)CC1 do in these assays?
AHR activator: 94*; Efflux pump mplx: 0; Tb MetRS inh: -1; TAG inh: 8; SMARCA2 activ: -2

How did COc1cccc(CNC(=O)[C@H]2CCCN2C(=O)[C@H]2CCCN2C(=O)c2ccc(F)c(F)c2)c1 do in these assays?
SMARCA2 activ: -2

How did CC(C)(C)c1ccc(C(O)CCCN2CCC(C(O)(c3ccccc3)c3ccccc3)CC2)cc1 (centres undefined) do in these assays?
AHR activator: -2; Efflux pump mplx: 0; Tb MetRS inh: -1; TAG inh: 62*; SMARCA2 activ: 0

How did O=C(Nc1cccnc1)c1ccc([N+](=O)[O-])o1 do in these assays?
AHR activator: 7; Efflux pump mplx: 0; Tb MetRS inh: -1; SMARCA2 activ: 7.8*

What do the screens show for `O=C(N/N=C/c1cccs1)c1c[nH]c2ccccc12`?
AHR activator: 154*; Efflux pump mplx: 0; Tb MetRS inh: 1; SMARCA2 activ: 4

Results for Cc1ccccc1NC(=O)CCC(=O)N/N=C/c1cc([N+](=O)[O-])ccc1O ?
AHR activator: 7; Efflux pump mplx: 0; Tb MetRS inh: 0; SMARCA2 activ: -1

What do the screens show for `COc1ccc(C=Nn2c(-c3ccc(F)cc3)n[nH]c2=S)c(OC)c1OC`?
SMARCA2 activ: -2

What do the screens show for `CC(C)NC(=O)N[C@@H]1C[C@@H]2O[C@H](CO)CC[C@@H]2O[C@@H]1CCc1ccc(-c2ccccc2F)cc1`?
SMARCA2 activ: -1
